# Measurements from the RNAGym collection of RNA variant scans (doi:10.1126/science.aae0568).
# Variants at the floor of the assay were thinned out.
# B1: tRNA (parent)
# chain: GUUCCGUUGGCGUAAUGGUAACGCGUCUCCCUCCUAAGGAGAAGACUGCGGGUUCGAGUCCCGUACGGAACG
# Variants of: B1
# Experiment: yeast fitness relative to wild type (ratio to wild type); higher = fitter; tRNA-Arg(CCU), competitive growth, 37 C, YPD
# Method in brief: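 Gene amplicons from the start population and from each of six end populations were read by 100-nucleotide paired-end sequencing. Those end populations came from pooled Saccharomyces cerevisiae strains carrying tRNA-Arg(CCU) gene variants at the native locus, competed in YPD at 37°C for 24 hours. Fitness relative to wild type was worked out from changes in genotype frequencies. Genotypes needed ≥ 100 starting reads, and estimates < 0.5 were set to 0.5.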
row,Variant,yeast fitness
1,GUUCCGUUAGCGUAAUGGUAACGCGUCUCCCUCCUAAGGAGACGACUGCGGGUUCGAGUCCCGUACGGAACG [G9A A43C],1.07
2,GUUCCGUUAGCGUAAUGGUAACGCGUCUCCCUCCUAAGGAGAUGACUGCGGGUUCGAGUCCCGUACGGAACG [G9A A43U],1.08
3,GUUCCGUUAGCGUAAUGGUAACGCGUCUCCCUCCUAAGGAGAAGGCUGCCGGUUCGAGUCCCGUACGGCACG [G9A A45G G50C A69C],≤ 0.5
4,GUUCCGUUAGCGUAAUGGUAACGCGUCUCCCUCCUAAGGAGAAGUCUGCGGGUUCGAGUCCCGUACGGAUCG [G9A A45U A70U],1.01
5,GUUCCGUUAGCGUAAUGGUAACGCGUCUCCCUCCUAAGGAGAAGACUGCGGGUUCGGGUCCCGUACGGAACG [G9A A57G],0.933
6,GUUCCGUUAGCGUAAUGGUAACGCGUCUCCCUCCUAAGGAGAAGACUGCGGGUUCGAGUCCCGUGUGGAACG [G9A A65G C66U],0.815
7,GUUCCGUUAGCGUAAUGGUAACGCGUCUCCCUCCUAAGGAGAAGACUGCGGGUUCGAGUCCCGUUCGGAACG [G9A A65U],0.93
8,GUUCCGUUAGCGUAAUGGUAACGCGUCUCCCUCCUAAGGAGAAGACUGCGGGUUCGAGUCCCGUACGGGACG [G9A A69G],0.953
9,GUUCCGUUAGCGUAAUGGUAACGCGUCUCCCUCCUAAGGAGAAGACUGCGGGUUCGAGUCCCGUACGGUACG [G9A A69U],1.04
10,GUUCCGUUAGAGUCAAGGUAACGCGUCUCCAUCCUAAGGAGAAGACUGCGGGUUCGAGUCCUGUACGGAACG [G9A C11A A14C U16A C31A C62U],≤ 0.5
11,GUUCCGUUAGAGUAAUGGUUACGCGUCUCCCUCCUAAGGAGAAGACUGCGGGUUCGAGUCUCGUACGGAACG [G9A C11A A20U C61U],0.559
12,GUUCCGUUAGAGUAAUGGUUACACGUCUCCCUCCUAAGGAGAAGACUGCGAGUUCGAGUCCCGUACGGAACG [G9A C11A A20U G23A G51A],≤ 0.5
13,GUUCCGUUAGAGUAAUGGUAACGCGUCUCCCUCCUAAGGUGAAGACUCCGGGUUUGAGUCGCGUACGGAACG [G9A C11A A40U G48C C55U C61G],≤ 0.5
14,GUUCCGUUAGAGUAAUGGUAACGCGUCUCGCUCCUAAGGAGAAGAUUGCGGGUUCGAGUCCCGUACGGAACG [G9A C11A C30G C46U],≤ 0.5
15,GUUCCGUUAGAGUAAUGGUAACGCGUCUCCCUCCUAAGGAGAACACUGCGGGUUCGAGUCCCGUACGGAACG [G9A C11A G44C],≤ 0.5
16,GUUCCGUUAGAGUAAUGGUAACGCGUCUCCCUCCCAAGGAGAAGACUGCCGGUUCGAGUCCCGUACGGAACG [G9A C11A U35C G50C],≤ 0.5
17,GUUCCGUUAGGGUAAUGGUAAUGCGUCUCCCUCCUAAGGGGGAGACUGCGGGUUCGAGUCCCGUACGGAACG [G9A C11G C22U A40G A42G],≤ 0.5
18,GUUCCGUUAGGGGAAUGGUAACCCGUCUCCCUCUUAAGGAGAAGACUGCGGGUUUGAGUCCCGUACGGAACG [G9A C11G U13G G23C C34U C55U],≤ 0.5
19,GUUCCGUUAGGGUAAUGGCGACGCGUCUCCCUCCUAAGGAGAAGACUGCGGGUUCAAGUGCCGUACGGAACG [G9A C11G U19C A20G G56A C60G],≤ 0.5

row,Variant,yeast fitness
1,GUUCCGUUAGGGUAAUGGCAACGCGUCUCCCUCCUAAGGAGAAGACUGCGGGUUAGAGUCCCGUACGGAACG [G9A C11G U19C C55A],≤ 0.5
2,GUUCCGUUAGUGUAAUGGUAACGCGUUUCCCUCCUGAGGAGAAGACUGCGGGUUCGAGUCCCGUACGGAACG [G9A C11U C27U A36G],≤ 0.5
3,GUUCCGUUAGUGUAAUGGUAACGCGUCUUCCUCCUAAGGAGAAGACUGCGGGUUCGAGUCCCGUUCGGAACG [G9A C11U C29U A65U],≤ 0.5
4,GUUCCGUUAGUGUAAUGGUAACGCGUCUCCUUCCUAAGGAGAAGACUGCGGGUUCGAGUCCCGUACGGAACG [G9A C11U C31U],0.704
5,GUUCCGUUAGUGUAAUGGUAACGCGUCUCCCUCCUAAGGAGAAGACUGAGGGUUCGAGUCCCGUACUGAACG [G9A C11U C49A G67U],≤ 0.5
6,GUUCCGUUAGUGUAAUGGUAACGCGUCUCCCUCCUAAGGAGAAGACUGCGGGUUCGAGUCACGUACGGAACG [G9A C11U C61A],0.56
7,GUUCCGUUAGUGUAAUGGUAACGCGUCUCCCUCCUAAGGAGAAGACUGCGGGUUCGAGUCCCGUAUGGAACG [G9A C11U C66U],0.779
8,GUUCCGUUAGCGUAAUGGUAAAGCGUCUCCCUGCAAAGGAGAAGACUGCGGGUUUGAGUCCCGUACGGAACG [G9A C22A C33G U35A C55U],≤ 0.5
9,GUUCCGUUAGCGUAAUGGUAAAGCGUCUCCCUCCUAAGGAGAAGACUGCGGGUUCGAGUACCGUACGGAACG [G9A C22A C60A],0.705
10,GUUCCGUUAGCGUAAUGGUAAGGCGUCUCCCUCCUUAGGAGAAGACUGCGGGUUCGAGUCCCGUACGGAACG [G9A C22G A36U],0.666
11,GUUCCGUUAGCGUAAUGGUAAGGCGUCUCCCUCCUAAGGAGAAGGCUGCGGGUUCGAGUCCCGUACGGAACG [G9A C22G A45G],0.588
12,GUUCCGUUAGCGUAAUGGUAAGGCGUCACCGUCCUAAGGAGAAGACUGCGGGUUAGAGUCCCGUACGCAACG [G9A C22G U28A C31G C55A G68C],≤ 0.5
13,GUUCCGUUAGCGUAAUGGUAAUGCGUCUCGCUCCUAAGGAGAAGACUGCGGGUUCGAGUCUCGUACGGAACG [G9A C22U C30G C61U],≤ 0.5
14,GUUCCGUUAGCGUAAUGGUAACGGGUCUCCCUCCUACGGAGAAGACUGCGGGUUCGAGUCCCGUACGGAUCG [G9A C24G A37C A70U],≤ 0.5
15,GUUCCGUUAGCGUAAUGGUAACGGGUCUCCCUCCUAAGGCGAAGACUGCGGGUUCGAGUCCCGUACGGAACG [G9A C24G A40C],≤ 0.5
16,GUUCCGUUAGCGUAAUGGUAACGGGUCUCCCUCGUAAGGAGAAGACUGCGGGUUCGAGUCCCGUACGGAACG [G9A C24G C34G],0.633
17,GUUCCGUUAGCGUAAUGGUAACGGGUCUCCCUCGUAAGGAGAAGCCUGCGGGUUCGAGUCCCGUGCGGAACG [G9A C24G C34G A45C A65G],≤ 0.5
18,GUUCCGUUAGCGUAAUGGUAACGGGUCUCCCUCGUAAGGAGAAGACUGCGGGUUAGAGUCCCGUGCGGAACG [G9A C24G C34G C55A A65G],≤ 0.5
